Results published in article PMC9476207 (ACS Omega, 2022).

Assays:
Test in all cases: NCI-60 single-dose antiproliferative screen
Format in all cases: cell-based
[1] = system: SR; details: Homo sapiens, 48 h, read-out: growth percent
In short: (§1)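 Cells grown in RPMI 1640 with 5% FBS and 2 mM L-glutamine, plated and held 24 h at 37 °C; time-zero plates TCA-fixed. DMSO stocks were diluted in gentamicin-containing medium to a final 10^-5 M, with a DMSO-only control. Exposure 48 h, 5% CO2. Adherent cells TCA-fixed 1 h at 4 °C, stained with 0.4% SRB, solubilised in 10 mM Trizma base, read at 515 nm. Growth percent derived from ODtzero, ODtest and ODctrl.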

[2] = system: NCI-H23; details: Homo sapiens, NCI-H23, 48 h, read-out: growth percent
In short: (§2)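 NCI-60 protocol. Lines were grown in RPMI 1640 with 5% FBS and 2 mM L-glutamine, plated and incubated 24 h at 37 °C; time-zero plates were TCA-fixed. The test compound was dissolved in DMSO, diluted in medium with 50 μg/mL gentamicin and given once at a final 10^-5 M (DMSO control) for 48 h. Cells were fixed with cold TCA (1 h, 4 °C) and stained with 0.4% SRB in 1% acetic acid for 10 min. Dye was dissolved in 10 mM Trizma base and read at 515 nm. Growth percent was calculated from time-zero, test and control ODs.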

[3] = system: T-47D; details: Homo sapiens, T47D, 48 h, read-out: growth percent
In short: as §1

[4] = system: CAKI-1; details: Homo sapiens, CAKI-1, 48 h, read-out: growth percent
In short: as §2

[5] = system: OVCAR-5; details: Homo sapiens, OVCAR-5, 48 h, read-out: growth percent
In short: as §2

[6] = system: MDA-MB-435; details: Homo sapiens, MDA-MB-435, 48 h, read-out: growth percent
In short: as §2

[7] = system: SK-MEL-2; details: Homo sapiens, SK-MEL-2, 48 h, read-out: growth percent
In short: as §1

[8] = system: SF-539; details: Homo sapiens, SF-539, 48 h, read-out: growth percent
In short: as §1

[9] = system: HS 578T; details: Homo sapiens, 48 h, read-out: growth percent
In short: as §2

[10] = system: RXF 393; details: Homo sapiens, RXF 393, 48 h, read-out: growth percent
In short: as §2

[11] = system: TK-10; details: Homo sapiens, TK-10, 48 h, read-out: growth percent
In short: as §1

[12] = system: HCC-2998; details: Homo sapiens, HCC 2998, 48 h, read-out: growth percent
In short: as §2

[13] = system: HOP-62; details: Homo sapiens, HOP-62, 48 h, read-out: growth percent
In short: as §2

[14] = system: NCI/ADR-RES; details: Homo sapiens, 48 h, read-out: growth percent
In short: as §2

[15] = system: SK-MEL-5; details: Homo sapiens, SK-MEL-5, 48 h, read-out: growth percent
In short: as §1

[16] = system: SK-OV-3; details: Homo sapiens, SK-OV-3, 48 h, read-out: growth percent
In short: as §1

[17] = system: OVCAR-8; details: Homo sapiens, OVCAR-8, 48 h, read-out: growth percent
In short: as §2

[18] = system: SNB-75; details: Homo sapiens, SNB-75, 48 h, read-out: growth percent
In short: as §1

[19] = system: A549/ATCC; details: Homo sapiens, A549, 48 h, read-out: growth percent
In short: as §2

[20] = system: UACC-62; details: Homo sapiens, UACC-62, 48 h, read-out: growth percent
In short: as §1

[21] = system: CCRF-CEM; details: Homo sapiens, 48 h, read-out: growth percent
In short: as §2

[22] = system: MALME-3M; details: Homo sapiens, 48 h, read-out: growth percent
In short: as §2

[23] = system: NCI-H522; details: Homo sapiens, NCI-H522, 48 h, read-out: growth percent
In short: as §2

[24] = system: SK-MEL-28; details: Homo sapiens, SK-MEL-28, 48 h, read-out: growth percent
In short: as §1

[25] = system: OVCAR-4; details: Homo sapiens, OVCAR-4, 48 h, read-out: growth percent
In short: as §2

[26] = system: K-562; details: Homo sapiens, K562, 48 h, read-out: growth percent
In short: as §2

[27] = system: KM12; details: Homo sapiens, KM12, 48 h, read-out: growth percent
In short: as §2

[28] = system: SW-620; details: Homo sapiens, SW-620, 48 h, read-out: growth percent
In short: as §1

[29] = system: SN12C; details: Homo sapiens, 48 h, read-out: growth percent
In short: as §1

[30] = system: M14; details: Homo sapiens, M14, 48 h, read-out: growth percent
In short: as §2

[31] = system: UACC-257; details: Homo sapiens, UACC-257, 48 h, read-out: growth percent
In short: as §1

[32] = system: DU-145; details: Homo sapiens, DU-145, 48 h, read-out: growth percent
In short: as §2

[33] = system: COLO205; details: Homo sapiens, COLO 205, 48 h, read-out: growth percent
In short: as §2

[34] = system: RPMI-8226; details: Homo sapiens, RPMI-8226, 48 h, read-out: growth percent
In short: as §2

[35] = system: SF-268; details: Homo sapiens, SF-268, 48 h, read-out: growth percent
In short: as §2

[36] = system: NCI-H226; details: Homo sapiens, NCI-H226, 48 h, read-out: growth percent
In short: as §2

COc1cc(CNC(=O)CCCC/C=C/C(C)C)ccc1OCc1cn(-c2ccc([N+](=O)[O-])cc2)nn1 [14e, (E)-N-(3-Methoxy-4-((1-(4-nitrophenyl)-1H-1,2,3-triazol-4-yl)methoxy)benzyl)-8methylnon-6-enamide]
activity at 10 µM [1]: 62.2% | activity at 10 µM [2]: 83.2% | activity at 10 µM [3]: 64% | activity at 10 µM [4]: 90.7% | activity at 10 µM [5]: 99.2% | activity at 10 µM [6]: 99.7% | activity at 10 µM [7]: 92% | activity at 10 µM [8]: 104% | activity at 10 µM [9]: 95.8% | activity at 10 µM [10]: 99.7% | activity at 10 µM [11]: 92.7% | activity at 10 µM [12]: 108% | activity at 10 µM [13]: 80.9% | activity at 10 µM [14]: 29% | activity at 10 µM [15]: 76.1% | activity at 10 µM [16]: 76.7% | activity at 10 µM [17]: 82.9% | activity at 10 µM [18]: 83.9% | activity at 10 µM [19]: 84.1% | activity at 10 µM [20]: 69.3% | activity at 10 µM [21]: 84.9% | activity at 10 µM [22]: 98.4% | activity at 10 µM [23]: 78.2% | activity at 10 µM [24]: 102% | activity at 10 µM [25]: 87.2% | activity at 10 µM [26]: 74.5% | activity at 10 µM [27]: 90% | activity at 10 µM [28]: 99.8% | activity at 10 µM [29]: 91.7% | activity at 10 µM [30]: 89.7% | activity at 10 µM [31]: 82.6% | activity at 10 µM [32]: 105% | activity at 10 µM [33]: 118% | activity at 10 µM [34]: 61.8% | activity at 10 µM [35]: 86.1% | activity at 10 µM [36]: 89.6%

COc1cc(CNC(=O)CCCC/C=C/C(C)C)ccc1OCc1cn(-c2cc(OC)c(OC)c(OC)c2)nn1 [14m, (E)-N-(3-Methoxy-4-((1-(3,4,5-trimethoxyphenyl)-1H-1,2,3-triazol-4-yl)methoxy)benzyl)-8-methylnon-6-enamide]
activity at 10 µM [1]: 86.6% | activity at 10 µM [2]: 90.1% | activity at 10 µM [3]: 95.8% | activity at 10 µM [4]: 79.5% | activity at 10 µM [5]: 109% | activity at 10 µM [6]: 106% | activity at 10 µM [7]: 97.6% | activity at 10 µM [8]: 92% | activity at 10 µM [9]: 69% | activity at 10 µM [10]: 104% | activity at 10 µM [11]: 91.6% | activity at 10 µM [12]: 91.8% | activity at 10 µM [13]: 90.7% | activity at 10 µM [14]: 91.7% | activity at 10 µM [15]: 77.5% | activity at 10 µM [16]: 89.9% | activity at 10 µM [17]: 88.2% | activity at 10 µM [18]: 95.2% | activity at 10 µM [19]: 91% | activity at 10 µM [20]: 87.8% | activity at 10 µM [21]: 96.3% | activity at 10 µM [22]: 98.5% | activity at 10 µM [23]: 65.2% | activity at 10 µM [24]: 108% | activity at 10 µM [25]: 103% | activity at 10 µM [26]: 79.7% | activity at 10 µM [27]: 103% | activity at 10 µM [28]: 102% | activity at 10 µM [29]: 102% | activity at 10 µM [30]: 94.5% | activity at 10 µM [31]: 93.6% | activity at 10 µM [32]: 85.4% | activity at 10 µM [33]: 106% | activity at 10 µM [34]: 79.4% | activity at 10 µM [35]: 90.5% | activity at 10 µM [36]: 91.4%

COc1cc(CNC(=O)CCCC/C=C/C(C)C)ccc1OCc1cn(-c2cccc([N+](=O)[O-])c2)nn1 [14f, (E)-N-(3-Methoxy-4-((1-(3-nitrophenyl)-1H-1,2,3-triazol-4-yl)methoxy)benzyl)-8-methylnon-6-enamide]
activity at 10 µM [1]: 78.4% | activity at 10 µM [2]: 88% | activity at 10 µM [3]: 72.3% | activity at 10 µM [4]: 81.7% | activity at 10 µM [5]: 107% | activity at 10 µM [6]: 101% | activity at 10 µM [7]: 88.4% | activity at 10 µM [8]: 94.4% | activity at 10 µM [9]: 90.8% | activity at 10 µM [10]: 92.7% | activity at 10 µM [11]: 105% | activity at 10 µM [12]: 101% | activity at 10 µM [13]: 97.4% | activity at 10 µM [14]: 81.8% | activity at 10 µM [15]: 93.2% | activity at 10 µM [16]: 93.5% | activity at 10 µM [17]: 76.9% | activity at 10 µM [18]: 92% | activity at 10 µM [19]: 92% | activity at 10 µM [20]: 70% | activity at 10 µM [21]: 90.2% | activity at 10 µM [22]: 103% | activity at 10 µM [23]: 82.6% | activity at 10 µM [24]: 106% | activity at 10 µM [25]: 94.2% | activity at 10 µM [26]: 81.5% | activity at 10 µM [27]: 91.2% | activity at 10 µM [28]: 97.4% | activity at 10 µM [29]: 89.5% | activity at 10 µM [30]: 93.4% | activity at 10 µM [31]: 94.4% | activity at 10 µM [32]: 109% | activity at 10 µM [33]: 107% | activity at 10 µM [34]: 65.9% | activity at 10 µM [35]: 92.2% | activity at 10 µM [36]: 90.9%

COc1cc(CNC(=O)CCCC/C=C/C(C)C)ccc1OCc1cn(-c2ccc(Cl)c(Cl)c2)nn1 [14d, (E)-N-(4-((1-(3,4-Dichlorophenyl)-1H-1,2,3-triazol-4-yl)methoxy)-3-methoxybenzyl)-8-methylnon-6-enamide]
activity at 10 µM [1]: 78.9% | activity at 10 µM [2]: 93.2% | activity at 10 µM [3]: 87% | activity at 10 µM [4]: 58.3% | activity at 10 µM [5]: 102% | activity at 10 µM [6]: 94.2% | activity at 10 µM [7]: 108% | activity at 10 µM [8]: 96.1% | activity at 10 µM [9]: 84% | activity at 10 µM [10]: 101% | activity at 10 µM [11]: 88.6% | activity at 10 µM [12]: 98.1% | activity at 10 µM [13]: 90.4% | activity at 10 µM [14]: 91.1% | activity at 10 µM [15]: 81.6% | activity at 10 µM [16]: 97.2% | activity at 10 µM [17]: 91% | activity at 10 µM [18]: 79.1% | activity at 10 µM [19]: 85.9% | activity at 10 µM [20]: 75.6% | activity at 10 µM [21]: 84.7% | activity at 10 µM [22]: 105% | activity at 10 µM [23]: 69.3% | activity at 10 µM [24]: 104% | activity at 10 µM [25]: 69.5% | activity at 10 µM [26]: 77.1% | activity at 10 µM [27]: 100% | activity at 10 µM [28]: 96.1% | activity at 10 µM [29]: 113% | activity at 10 µM [30]: 92.7% | activity at 10 µM [31]: 89.2% | activity at 10 µM [32]: 86.5% | activity at 10 µM [33]: 111% | activity at 10 µM [34]: 78.1% | activity at 10 µM [35]: 93.3% | activity at 10 µM [36]: 76.6%
